For five molecules, Activity and viability results are on record in ChEMBL document CHEMBL1155661, “Bioactive steroids from the whole herb of Euphorbia chamaesyce” (J Nat Prod, 2000).

Common to all, as to type: cell-based
Data set [1] relates to Raji. In words: Inhibition of 12-O-tetradecanoylphorbol-13-acetate induced EBV-early antigen activation in human Raji cells assessed as EA induction at 1000 molar ratio by immunofluorescence assay relative to TPA. Details: scale not given: the % may be the effect or the level left. Particulars: human gammaherpesvirus 4. The method, boiled down: (§1)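 Cells at 1 × 10⁶/mL were incubated 48 h at 37 °C with n-butyric acid (4 mM) and TPA (32 pmol, 20 ng/mL) in DMSO, plus compound in DMSO dosed as mol ratio to TPA. EA-positive cells in smears were detected by indirect immunofluorescence with high-titer EBV-EA-positive nasopharyngeal carcinoma patient sera. At least 500 cells were counted, experiments were run twice, and values are expressed relative to TPA alone (100%).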

Data set [2] concerns Raji. The experiment in a line: Inhibition of 12-O-tetradecanoylphorbol-13-acetate induced EBV-early antigen activation in human Raji cells assessed as EA induction at 500 molar ratio by immunofluorescence assay relative to TPA. Details: scale not given: the % may be the effect or the level left. To be noted: human gammaherpesvirus 4. The method, boiled down: as §1
In data set [3] the test system is Raji. In words: Inhibition of 12-O-tetradecanoylphorbol-13-acetate induced EBV-early antigen activation in human Raji cells assessed as EA induction at 10 molar ratio by immunofluorescence assay relative to TPA. To be noted: human gammaherpesvirus 4. Details: scale not given: the % may be the effect or the level left. The procedure, abridged: as §1
Data set [4] can be described thus: Cytotoxicity against human Raji cells assessed as cell viability at 1000 molar ratio. To be noted: read-out: Activity.
The test system of data set [5] is Raji. In words: Inhibition of 12-O-tetradecanoylphorbol-13-acetate induced EBV-early antigen activation in human Raji cells assessed as EA induction at 100 molar ratio by immunofluorescence assay relative to TPA. Details: scale not given: the % may be the effect or the level left. Particulars: human gammaherpesvirus 4. The method, boiled down: as §1

With `C=C(CC[C@@H](C)[C@H]1CC[C@@]2(C)C3=C(C(=O)C[C@]12C)[C@@]1(C)CC[C@H](O)[C@@H](C)[C@@H]1CC3)C(C)C`, the Activity in data set [1] was determined as 0%; in data set [2], 23.6%; in data set [3], 92.8%; in data set [5] it was 72.4%. In data set [4], the viability at 1000 molar ratio stood at 70%.

As for `CC1(C)CC[C@]2(C(=O)O)CC[C@]3(C)C(=CC[C@@H]4[C@@]5(C)CC[C@H](O)C(C)(C)[C@@H]5CC[C@]43C)[C@@H]2C1` [OLEANOLIC_ACID], the Activity is 12.7% in data set [1], 22.4% in data set [2], 93.7% in data set [3] and 72.5% in data set [5]. Moreover, the viability at 1000 molar ratio in data set [4] is 70%.

Turning to `C=C(CC[C@@H](C)[C@H]1CC[C@@]2(C)C3=C(C(=O)C[C@]12C)[C@@]1(C)CC[C@H](O)[C@@H](C)[C@@H]1CC3=O)C(C)C`, the Activity was 0% in data set [1], 22.5% in data set [2], 91.9% in data set [3] and 70.4% in data set [5]. Also, the viability at 1000 molar ratio in data set [4] was found to be 70%.

Regarding `C=C(CC[C@@H](C)[C@H]1CC[C@@]2(C)C3=C(CC[C@]12C)[C@@]1(C)CC[C@H](O)[C@@H](C)[C@@H]1CC3)C(C)C` [OBTUSIFOLIOL], the Activity in data set [1] was 0%; in data set [2], 30.2%; in data set [3], 95.8%; in data set [5] it was 77.4%. Further, in data set [4], the viability at 1000 molar ratio was 70%.

On to `C=C(CC[C@@H](C)[C@H]1CC[C@@]2(C)C3=CC[C@H]4[C@H](C)[C@@H](O)CC[C@]4(C)C3=CC[C@]12C)C(C)C`, for which the Activity in data set [1] amounted to 0%; in data set [2] it was 27.3%; in data set [3], 92.4%; in data set [5], 74.9%. In addition, in data set [4], the viability at 1000 molar ratio was 70%.
